In paper PMC4945769 (British Journal of Pharmacology, 2016):

How the values were obtained:
[1] = Prediction of human PK for AZ2; conditions: predicted
[2] = Plasma protein binding by equilibrium dialysis, rat plasma; assay type: in vitro ADME; conditions: 10 μM, 18 h at 37°C, mean, n of at least 3
Method in brief: (§1)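 Test compound at 10 μM final was added to plasma and dialysed against buffer across a 5 kD membrane in a rotating unit for 18 h at 37°C. Buffer and plasma-side aliquots were quenched in methanol and measured by LC–MS/MS. Free fraction is the mean of at least three studies.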

[3] = Plasma protein binding by equilibrium dialysis, human plasma; assay type: in vitro ADME; conditions: 10 μM, 18 h at 37°C, mean, n of at least 3
Method in brief: as §1

NSP activity = test: Pharmacokinetic/pharmacodynamic modelling of NSP activity in rat; assay type: in vivo
Method in brief: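 Rat NSP activity time courses were fitted with an indirect response model: production rate kin scaled by uninhibited DPP1 fraction 1 − C/(IC50 + C), loss rate kout, baseline taken as 100%. IC50 was the in vitro cell potency corrected for plasma protein binding. Exposure was simulated with a one-compartment PK model. kout was fitted to blood data from the onset study and bone marrow data from the recovery study.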

PK studies in the rat = assay type: in vivo; conditions: Sprague Dawley, plasma, intravenous, 1 mg·kg^−1
Method in brief: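 Male Sprague Dawley rats were given test compound at 1 mg·kg−1 IV or 3 mg·kg−1 orally; dose was set by syringe weight difference. Serial tail-vein blood was taken from 2 to 1440 min and centrifuged at 4°C. Plasma was stored at −20°C and then quantified by LC–MS/MS against calibration curves in control rat plasma. Parameters were derived by non-compartmental analysis.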

neutrophil elastase (NE) = test: Onset studies: NE activity in rat blood and bone marrow lysates; assay type: in vivo; conditions: onset 1 (14 day study), bone marrow
Method in brief: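 Rats were dosed orally twice daily with test compound, 3.6 mg·kg−1 and then 10.7 mg·kg−1 8 h later, against citrate buffer pH 3.0 vehicle. Onset 1 ran 5, 8, 10, 12 or 14 days. Femurs were taken under isoflurane 2 h after the last dose. Marrow leukocytes were lysed on ice at 10^8 cells mL−1. Lysates received Methoxysuccinyl-Ala-Ala-Pro-Val-AMC and were read by fluorescence (ex 350–380, em 450–460 nm) for up to 60 min. Initial rate came from the linear range.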

proteinase 3 (PR3) = test: Onset studies: PR3 activity in rat blood and bone marrow lysates; assay type: in vivo; conditions: onset 1 (14 day study), bone marrow
Method in brief: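 Male Sprague Dawley rats received test compound orally twice daily, 3.6 and 10.7 mg·kg−1 8 h apart, for up to 14 days. Vehicle was citrate buffer pH 3.0. Blood and femoral marrow lysates (10^8 cells mL−1, Triton X-100) were incubated 15 min, then given the 5-FAM/QXL520 quenched peptide substrate. Fluorescence (ex 320–490, em 405–520 nm) was followed up to 60 min. Initial rate came from the linear portion.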

cathepsin G (CatG) = test: Onset studies: CatG activity in rat blood and bone marrow lysates; assay type: in vivo; conditions: two onset studies, small assay window
Method in brief: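 Male Sprague Dawley rats (200–400 g) were dosed orally twice daily, 3.6 mg·kg−1 in the morning and 10.7 mg·kg−1 8 h later, for 5–14 days (onset 1) or 1–8 days (onset 2). Vehicle was 0.1 M citrate buffer, pH 3.0. Blood and femoral marrow cells were lysed at 10^8 cells mL−1 in Triton X-100 buffer. Lysates were incubated 15 min, then given N-succinyl-Ala-Ala-Pro-Phe-pNA and read by absorbance at 405 nm for 90–120 min. Initial rate was taken from the linear range.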

DPP1 = DPP1 (Homo sapiens, UniProt P53634); test: DPP1 activity cell assay; assay type: cell-based; conditions: read-out: DPP1 IC50, corrected for PPB; in vitro potency corrected for rat PPB

SMILES | CL [1] | PPB (%free) [2] | PPB (%free) [3] | maximum reduction in protease activity in bone marrow (NSP activity; recovery study) | clearance (PK studies in the rat) | days of treatment to reach maximum reduction in NE activity (neutrophil elastase (NE)) | days of treatment to reach maximum reduction in PR3 activity (proteinase 3 (PR3)) | effect on CatG activity (cathepsin G (CatG)) | maximum reduction in protease activity in blood (NSP activity; onset studies) | IC50 (DPP1)
N#Cc1ccc(-c2ccc(C[C@@H](C#N)NC(=O)C3(N)CCOCC3)cc2)cc1 [AZ2, (S)‐4‐amino‐N‐(1‐cyano‐2‐(4′‐cyanobiphenyl‐4‐yl)ethyl)tetrahydro‐2H‐pyran‐4‐carboxamide] | 3.4 L/h | 11 %free | 9.1 %free | 90% | 1.67 mL/min |  |  |  |  | 
N#Cc1ccc(-c2ccc(C[C@@H](C#N)NC(=O)[C@@H]3CCCCN3)cc2)cc1 [AZ1, (S)‐N‐((S)‐1‐cyano‐2‐(4′‐cyanobiphenyl‐4‐yl)ethyl)piperidine‐2‐carboxamide] |  | 4.1 %free |  |  | 6.67 mL/min | 8 days | 8 days | lack of effect | about 75% | 140 nM
